Compounds with a hit are over-represented: about 29% of the library has one in this group of screens.
Ecoli tolC: growth inhibitors of E. coli BW25113 tolC mutant. AID 573. 65,000 compounds, 2.2% hits. OD615. growth inhibition, % at 10 µM (by protocol);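 active = growth inhibition at or above a cutoff equal to the mean over every tested compound plus 3 SD, cut at about 60% in these data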;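 also: growth measured after 20 h incubation at 37 °C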
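Material: E. coli BW25113 ΔtolC::kan, tolC deletion mutant strain. Measure: percent growth inhibition. Schedule: 37 °C, 20 h exposure. Doses: single-point testing at 10 µM. Signal: A615 absorbance measurement. Buffer or medium: kanamycin-containing LB broth (50 µg/mL).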
CYP2C19 activ: increases human CYP2C19 enzyme activity; P33261; recombinant CYP2C19, luciferin-H EGE luminescence; hits give high values; 0 = fully inhibited enzyme, 1 = untreated enzyme; activation factor at 5 µM; 96,000 tested, under 10 active; AID 1025;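 active = activation factor of at least 2 at 5 µM in the primary screen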
Target sequence (P33261 whole entry, looked up): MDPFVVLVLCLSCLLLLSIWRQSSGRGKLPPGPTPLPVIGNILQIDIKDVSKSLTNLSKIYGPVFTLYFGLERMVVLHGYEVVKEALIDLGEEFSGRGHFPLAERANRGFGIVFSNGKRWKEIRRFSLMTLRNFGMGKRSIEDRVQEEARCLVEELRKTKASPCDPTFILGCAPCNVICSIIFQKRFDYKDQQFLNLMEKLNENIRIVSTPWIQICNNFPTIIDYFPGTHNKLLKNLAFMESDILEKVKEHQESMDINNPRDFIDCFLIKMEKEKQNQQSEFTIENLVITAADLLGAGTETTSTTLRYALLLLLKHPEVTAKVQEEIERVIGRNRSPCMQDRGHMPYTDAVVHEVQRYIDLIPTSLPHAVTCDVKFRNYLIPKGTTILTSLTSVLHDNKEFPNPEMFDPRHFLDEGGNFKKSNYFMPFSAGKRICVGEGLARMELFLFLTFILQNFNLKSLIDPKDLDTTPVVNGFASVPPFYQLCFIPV
CYP2C9 act: CYP2C9 (human) activation | recombinant CYP2C9, luciferin-H conversion, luminescence; hits give high values; factor 1 = untreated enzyme, 0 = blocked | AID 1024 | activation factor at 5 µM | 96,000 compounds, 1.4% hits | P11712;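 active = activation factor of 2 or more for CYP2C9 at a 5 µM dose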
E coli WT exp: E. coli BW25113 growth inhibition, expanded screen; OD600 absorbance; 98,000 compounds, 0.15% hits; growth inhibition, % at 100 µM; AID 710;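 active = growth inhibition above about 50% at one test dose, limit read from the data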;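 also: growth measured after 20 h incubation at 37 °C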
CYP2C9 inh: human CYP2C9 inhibition | P11712 | inhibition, % at 5 µM | CYP2C9 Supersomes, luciferin-H conversion, luminescence | 96,000 compounds, 20% hits;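 active = blocking of liver enzyme CYP2C9 beyond about 50% at 5 µM, limit read from the data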
CYP2C19 inh: inhibitors of human CYP2C19. P33261. CYP2C19 Supersomes, luciferin-H EGE luminescence, 30 min. inhibition, % at 5 µM. 96,000 compounds, 21% hits. AID 778;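 active = CYP2C19 inhibition above a set limit at 5 µM in the primary screen, cut at about 50% in these data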
A number is an active result; - = inactive; . = not tested or not shown.

SMILES	Ecoli tolC	CYP2C19 activ	CYP2C9 act	E coli WT exp	CYP2C9 inh	CYP2C19 inh
Cc1ccc(-n2c(N)c(C(=O)N3CCCCC3)sc2=S)cc1	-	-	-	-	-	67
COc1cc(C2=NOC(C(=O)N3CCCc4ccccc43)C2)cc(OC)c1OC (stereo not drawn)	-	-	-	-	-	-
O=C(CSc1nc2c(c(=O)n1-c1ccc(Br)cc1)SCC2)Nc1nccs1	-	-	-	-	-	61.1
Cc1cc(C)c2cc(CN(Cc3cccnc3)C(=O)c3ccc(F)cc3)c(Cl)nc2c1	.	-	-	-	-	52
Cc1cc(C)n2nc(C(=O)OCCOc3ccc(F)cc3)nc2n1	-	-	-	-	-	-
Cc1nn(-c2ccc(F)cc2)c2c1cc(C#N)c1nc3ccccc3n12	-	-	-	-	-	-
CCN1CCN(c2nc3ccccc3nc2C(C#N)C(=O)OC2CCCCC2)CC1 (stereo not drawn)	-	-	-	-	-	-
CC(C)N(CCNS(=O)(=O)c1ccc(Cl)cc1)C(C)C	.	-	-	-	54	-
O=C(CN1CCN(c2ccc(F)cc2)CC1)N1CCOCC1	-	-	-	-	-	-
CCC(CC)c1nnc(NC(=O)c2cccc(S(=O)(=O)N3CCc4ccccc43)c2)s1	.	-	-	-	75.5	-
CCn1c(COc2cccc(C)c2)nnc1SCC(=O)CC(=O)Nc1ccccc1OC	-	-	3.1	-	-	-
CCOc1ccc(N=c2scc(-c3ccccc3)n2CCO)cc1	.	-	-	-	-	68
CCOc1ccccc1N(CC(=O)O)S(=O)(=O)c1ccc(C)cc1	-	-	-	-	-	-
CCC(C)OC(=O)C1=C(C)NC(=O)NC1c1ccc(F)cc1 (stereo not drawn)	-	-	-	-	-	95
O=C(CCCN1C(=O)c2ccccc2C1=O)Oc1ccc(F)cc1	-	-	-	-	-	65
CSc1ccc(S(=O)(=O)NCc2ccccc2)cc1	.	-	-	-	-	67
CCN1C(=O)NC(c2cc(Br)ccc2OC)C(C(=O)OC)=C1C (stereo not drawn)	-	.	.	-	.	.
O=C(c1ccncc1)N1CCN(C(=O)c2cccc3ccccc23)CC1	-	-	-	-	-	-
Cc1cccc(NC(=O)C2CC(=O)n3cnnc3S2)c1 (stereo not drawn)	.	-	-	-	-	-
Cc1ccccc1OCC(=O)NC1=NCCS1	.	-	-	-	-	51.3
COCCCNC(=O)Cn1cc(C(C)=O)c2ccccc21	-	-	-	-	-	-
Cc1ccc(C(=O)N2CCN(c3ccc(NC(=S)NC(=O)Cc4ccccc4)cc3)CC2)cc1	.	-	-	-	51.6	-
CC(C)NC(=O)c1ccccc1NC(=O)CS(=O)(=O)Cc1ccccc1	.	-	-	-	80	-
c1ccc(-c2nc3nonc3nc2-c2ccccc2)cc1	-	-	-	-	-	66
Cc1ccccc1NC(=O)c1c(-c2ccccc2)noc1C	-	-	-	-	-	52
SMILES	Ecoli tolC	CYP2C19 activ	CYP2C9 act	E coli WT exp	CYP2C9 inh	CYP2C19 inh
Cc1nc(SCCCSc2n[nH]c(C)n2)n[nH]1	-	.	.	.	.	.
O=C1CC(Cc2ccc(Cl)cc2)C(=O)N1c1ccccn1 (stereo not drawn)	-	-	-	-	-	-
COCCN(CCOC)C(=O)c1c[nH]c2ccc(S(=O)(=O)N(C)c3ccc(F)cc3)cc2c1=O	-	-	-	-	-	-
C=CCN1C(=NC(=O)CCC)SC2CS(=O)(=O)CC21 (stereo not drawn)	.	-	-	-	-	-
Brc1ccc(-c2nn3c(-c4ccncc4)nnc3s2)o1	-	-	-	.	-	68.8
Cc1nc2c(F)c(F)c(C(F)(F)F)c(F)c2[nH]1	-	-	-	-	-	60.9
COc1ccc(-c2nnn(CC(=O)N(CC(=O)NCCC(C)C)c3ccccc3)n2)cc1OC	-	-	-	-	-	-
COc1ccc(C2=NOC(C(=O)NCCN3CCOCC3)C2)cc1 (stereo not drawn)	-	-	-	-	-	-

Assay outcomes deposited in PubChem BioAssay by several laboratories.
